# Measurements of several laboratories.
# Compare with care: the assays were run in different laboratories.
# Target: Receptor tyrosine-protein kinase erbB-2 (ERBB2, Homo sapiens, UniProt P04626)
SMILES,assay,setting,endpoint,result
C#Cc1n[nH]c2c(-c3cn([C@@H](C)c4ccccn4)c(=O)[nH]c3=O)cc(F)cc12,"enzyme activity, inhibitor",0.1 µM,inhibition,-0.7%
C[C@H](C(=O)N[C@H]1COc2ccccc2[C@@H]1S(C)(=O)=O)c1ccc(F)cc1,"enzyme activity, inhibitor",10 µM,inhibition,0%
Cn1cc(-c2cc(F)cc(N3CCn4c(cc5c4CCCC5)C3=O)c2CO)cc(Nc2ccc(N3CCN(C4COC4)CC3)cn2)c1=O,"enzyme activity, inhibitor",0.1 µM,inhibition,7%
CC(C)(C)c1cc(C=C(C#N)C#N)cc(Br)c1O,"enzyme activity, inhibitor",0.5 µM,remaining activity,95.7%
Cn1cc(-c2cccc(N3CCc4c(sc5c4CC(C)(C)C5)C3=O)c2CO)cc(Nc2ccncn2)c1=O,"enzyme activity, inhibitor",1 µM,inhibition,54%
C#Cc1n[nH]c2c(-c3cn([C@@H](C)c4ccccc4)c(=O)[nH]c3=O)cc(F)cc12,"enzyme activity, inhibitor",0.1 µM,inhibition,-8.5%
Cc1nn(C)cc1-c1nc2c(N3CCN(Cc4ccc(Cl)cc4)CC3)c(Cl)cnc2[nH]1,"binding, competition with immobilised ligand",1 µM,remaining binding,70%
Nc1ncc(-c2nc(N3CCOCC3)nc(N3CCOCC3)n2)c(C(F)F)n1,"binding, competition with immobilised ligand",10 µM,remaining binding,65%
O=c1[nH]c2ccccc2n1C1CCN(Cc2ccc(-c3[nH]c4cc5ncnc5cc4nc3-c3ccccc3)cc2)CC1,cell-free assay,0.5 µM,remaining signal,88.9%
N#CC1(c2ccccn2)CCN(Cc2cc(C(=O)O)c(=O)n3ccccc23)CC1,"cell-free assay, competition with immobilised ligand",1 µM,remaining binding,96%
c1ccc(C(NCCNC(c2ccccc2)c2ccccc2)c2ccccc2)cc1,"enzyme activity, inhibitor",10 µM,inhibition,-7%
Cn1cncc1[C@@](O)(COc1ccc(C#N)cc1-c1ccc(OC(F)(F)F)cc1)c1ccc(C#N)cc1,"cell-free assay, competition with immobilised ligand",1 µM,remaining binding,94%
COc1cc(Nc2ncc(F)c(Nc3ccc4c(n3)NC(=O)C(C)(C)O4)n2)cc(OC)c1OC,"binding, competition with immobilised ligand",10 µM,inhibition,70%
COc1ncccc1-c1cnn2ccc(N3CCN(C(=O)OC(C)C)CC3)nc12,"binding, competition with immobilised ligand",1 µM,remaining binding,92%
